High-throughput results from PubChem.
MPTP block = blocks calcium-induced mitochondrial swelling | isolated mouse mitochondria, Ca2+ swelling absorbance, 30 min | inhibition, % at 10 µM | hit rate 1.4% among 360,000 | AID 602449;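 active = inhibition of 50% or more, scaled per plate between neutral and stimulator controls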
EBI2 antag = antagonists of human EBI2 receptor; inhibition, % at 5 µM; AID 651636; hit rate 0.81% among 360,000; EBI2 beta-arrestin recruitment, luminescence, 7a,25-OHC stimulated; P32249; in the data active = inhibition above about 38%;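 also: enzyme fragment complementation signal reports receptor beta-arrestin coupling in cells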
Target sequence (P32249 whole entry, looked up, the tested form may be a part): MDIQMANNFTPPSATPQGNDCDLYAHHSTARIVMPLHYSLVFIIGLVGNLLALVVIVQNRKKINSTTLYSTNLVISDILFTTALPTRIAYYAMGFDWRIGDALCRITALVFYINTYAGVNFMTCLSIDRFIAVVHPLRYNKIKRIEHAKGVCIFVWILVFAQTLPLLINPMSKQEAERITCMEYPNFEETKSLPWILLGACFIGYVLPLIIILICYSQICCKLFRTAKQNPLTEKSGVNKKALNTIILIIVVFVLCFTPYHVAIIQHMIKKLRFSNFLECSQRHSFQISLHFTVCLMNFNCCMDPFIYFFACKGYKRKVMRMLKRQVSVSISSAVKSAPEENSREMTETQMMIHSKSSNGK
GRIN3A LBD mod = modulators (binders) of human NR3A ligand-binding domain; NR3A LBD differential scanning fluorimetry, Tm shift; 0% = protein alone, 100% = glycine-bound protein; Tm shift relative to glycine control, % at 25 µM; hit rate 2.5% among 340,000; AID 1259313;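 active = melting temperature shift of at least 10% of the positive control shift, at one fixed dose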
SENP1 FRET inh = SENP1 (human) catalytic domain inhibition | Q9P0U3 | inhibition, % at 10 µM | hit rate 0.21% among 360,000 | AID 624204 | recombinant SENP1 catalytic domain, CyPet-SUMO1-YPet FRET cleavage;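 active = inhibition at least 30% at 10 µM, raw YFP signal under a set limit, fluorescence ratio 0.5 to 1.5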
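Controls: no-enzyme wells low, DMSO-plus-enzyme wells high control. Test system: human recombinant His6-tagged SENP1 catalytic domain enzyme. Reagent: SFCypet-SUMO1-SFYpet FRET protein substrate, 25 nM final. Doses: one dose per compound, 10 µM, 0.5% DMSO. Detection: FRET, CFP and YFP emission. Timing: 50 min reaction at room temperature.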
Each line names hits and unclear results; the compound was inactive in the other large screens. Hits are enriched below; roughly 4.4% of the tested compounds scored in any of these assays.

CC1=C(C(=O)N2CCOCC2)CC(CC(=O)NCc2cccs2)C(=O)N1Cc1ccccc1 (stereo not drawn)	none (no result: GRIN3A LBD mod)
CCC(=NNc1ccc([N+](=O)[O-])cc1[N+](=O)[O-])c1ccccc1	none (no result: GRIN3A LBD mod)
COCCCNc1nc(-c2ccc(Cl)cc2)nc2ccccc12	GRIN3A LBD mod 12
CC(C)(C)N1C(=O)[C@H]2[C@@H](c3ccc(Br)cc3)N3C(=O)N(c4ccccc4)C(=O)[C@@]3(Cc3ccccc3)[C@H]2C1=O	none
COc1cc(/C=N/NC(=O)c2cccs2)ccc1OCc1ccccc1	GRIN3A LBD mod 19
CCCCOC(=O)CSc1nc(N)c(C#N)c(-c2ccc(OCC)cc2)c1C#N	none
O=C(Nc1ccc(S(=O)(=O)N2CCCc3ccccc32)cc1)C1CCCO1 (stereo not drawn)	GRIN3A LBD mod 11
COc1ccccc1NS(=O)(=O)c1ccc(Cl)c(NC(=O)CN2C(=O)c3ccccc3C2=O)c1	none
N#Cc1c(N)nc(-c2ccccc2)nc1-c1ccccc1	GRIN3A LBD mod 10
COc1ccc(OC)c(NC(=O)Nc2ccc3[nH]ccc3c2)c1	GRIN3A LBD mod 11
Cc1ccc(C(=O)Nc2ccc3ncccc3c2)cc1	none
CCCc1c(C(=O)N/N=C/c2ccc(OCc3ccccc3)c(OC)c2)nnn1-c1nonc1N	GRIN3A LBD mod 12
CC1CN=C(N(C(=O)Nc2ccccc2)C(C)c2ccccc2)S1 (stereo not drawn)	none
O=C(NNc1ccc(O)cc1)c1ccc(Br)cc1	EBI2 antag 59
O=C(Nc1cccc(F)c1)Nc1cnccn1	GRIN3A LBD mod 21.1
CN1CCN(C2Cc3ccccc3Sc3cc(C(F)(F)F)ccc32)CC1 (stereo not drawn)	none (no result: MPTP block, EBI2 antag, SENP1 FRET inh)
CC(=O)N1CCN(c2nnc(-c3ccc(C)cc3)c3ccccc23)CC1	none
O=C(Nc1cc(-c2ccccc2)[nH]n1)c1ccc(Cl)cc1	GRIN3A LBD mod 18
Cc1cc(NC(=O)CSc2nnc(-c3ccncc3)n2-c2ccccc2)no1	none
CCOC(=O)c1cc2cc(OC)ccc2[nH]1	GRIN3A LBD mod 11
COc1ccc(-c2c(-c3ccccc3)n(C)c3ccccc23)cc1	none
COCCCn1c(SCc2cccc(C(F)(F)F)c2)nc2cc(OC)c(OC)cc2c1=N	EBI2 antag 57, GRIN3A LBD mod 10
COc1ccc(CNC(=O)Nc2cccc(Cl)c2)cc1	none
COc1ccc(/C=C2\SC(=S)NC2=O)cc1OS(=O)(=O)c1ccc(NC(C)=O)cc1	GRIN3A LBD mod 18
O=C1c2cc([N+](=O)[O-])ccc2-c2cc(Br)c(N=C(NO)C(F)(F)F)cc21	SENP1 FRET inh 69
O=C(Nc1ccc(NC(=O)c2ccc3c(c2)OCCO3)cc1)c1ccccc1	GRIN3A LBD mod 12
COc1cccc(C(C(=O)NC2CCCC2)N2CCN(c3cc(C)nc4ccccc34)CC2)c1OC (stereo not drawn)	none (no result: GRIN3A LBD mod)
COc1ccc(S(=O)(=O)N2CCCCCC2)cc1NC(=O)CCc1cc(OC)c(OC)c(OC)c1	none
O=C(COC(=O)C1CC(O)CN1S(=O)(=O)c1ccccc1[N+](=O)[O-])c1ccc[nH]1 (stereo not drawn)	none
COc1cc(Nc2ccccc2Cl)c([N+](=O)[O-])nc1[N+](=O)[O-]	GRIN3A LBD mod 11
O=C(O)COc1ccccc1/C=C1\SC(=S)N(NC(=O)c2ccccc2O)C1=O	none
CCCOc1ccc(-c2csc(NC(=O)CN3C(=O)CCC3=O)n2)cc1	GRIN3A LBD mod 35.7
CCCCCCCCN1[C@@H](CC(=O)OC)c2cc(C(F)(F)F)ccc2S1(=O)=O	none
CCCc1nn(C)c(C(=O)Nc2ccc3ccccc3c2)c1Cl	GRIN3A LBD mod 17
CC(=O)Nc1ccc(S(=O)(=O)Oc2cccc(/C=C3\SC(N)=NC3=O)c2)cc1	GRIN3A LBD mod 36
COc1cc(OC)cc(-c2c(Sc3ccccc3)c3cc(-c4ccc5c(c4)OCCO5)ccc3n2C)c1	none (no result: GRIN3A LBD mod)
CN(C)Cc1c(C(=O)N/N=C/c2ccc(OCc3ccc(F)cc3)cc2)nnn1-c1nonc1N	none
Cc1cc2c(cc1C)CSC(c1c(O)ccc3ccccc13)SC2	GRIN3A LBD mod 27
Cc1cc(C)cc(Cn2cc(CN3CC(N4CCN(C)CC4)CS3(=O)=O)nn2)c1 (stereo not drawn)	none (no result: GRIN3A LBD mod)
COc1ccccc1CNC(=O)CCc1nnc2ccc(NCCCN3CCCC3=O)nn12	none
O=C(/C=C/c1ccc2c(c1)OCO2)NCCSCc1cccc(Cl)c1	GRIN3A LBD mod 26
O=C1OCc2ccc(NC(=O)c3c(F)cccc3Cl)cc21	none
CC(NC(=O)CCC(=O)N1CCCCCC1)c1ccccc1 (stereo not drawn)	none
CC(C)C(=O)Nc1cccc(NC(=S)NC(=O)c2ccccc2Cl)c1	none
